Screening results (PubChem)
This is a sample that favours compounds with a hit; in the whole collection about 2.9% have one here.
OX1R antag-1: OX1R (HCRTR1) antagonists, primary screen, fluorescence, CHO/OX1R cells, Fluo-8 calcium, orexin A | 330,000 tested, 0.43% active | inhibition, % at 5 µM | Orexin/Hypocretin receptor type 1 (Homo sapiens), O43613 | Fluo-8 calcium fluorescence | AID 434989, 2010;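 active means inhibition above its plate's threshold, mean inhibition of all tested compounds on the plate plus 3 SD, cut at about 37% in these data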
Target sequence (O43613 whole entry, looked up): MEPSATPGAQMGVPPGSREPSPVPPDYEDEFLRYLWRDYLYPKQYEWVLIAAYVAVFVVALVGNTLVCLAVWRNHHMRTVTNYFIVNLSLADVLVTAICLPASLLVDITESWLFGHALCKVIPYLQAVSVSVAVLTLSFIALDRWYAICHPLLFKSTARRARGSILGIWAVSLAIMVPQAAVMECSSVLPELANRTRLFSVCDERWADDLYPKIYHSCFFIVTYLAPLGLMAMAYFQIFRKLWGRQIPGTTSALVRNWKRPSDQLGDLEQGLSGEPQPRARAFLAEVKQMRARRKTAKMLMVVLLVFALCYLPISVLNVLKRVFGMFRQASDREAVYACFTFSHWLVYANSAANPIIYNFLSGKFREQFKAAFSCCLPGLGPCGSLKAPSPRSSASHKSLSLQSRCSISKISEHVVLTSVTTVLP
CHO parental Ca: ATP-evoked calcium signal inhibitors, parental CHO, primary screen, counter-screen for OX1R antagonist project, cell-based, fluorescence, Fluo-8 calcium dye; inhibition, % at 5.6 µM; parental CHO-K1, ATP-induced calcium, Fluo-8 fluorescence; 330,000 tested, 0.63% active;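 active means inhibition above that plate's mean sample inhibition plus 3 SD, cut at about 26% in these data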
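material = parental CHO cells | also added = ATP as calcium-mobilizing challenge | dosing = single point at 5.6 µM | detection = intracellular calcium via Fluo-8 no-wash fluorescent dye | read-out = % inhibition | benchmarks = low control ATP plus DMSO, high control DMSO only | repeats = one well per compound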
M1 PAM parental: nonselective calcium activators in parental CHO-K1 cells, primary screen, counter-screen for M1 PAM project, cell-based, Fluo-8 calcium fluorescence, full deck, 1536-well | ATP EC20; 0% at ATP EC20, 100% at ATP max | activation, % at 3 µM | 360,000 tested, 0.02% active;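 active means activation above the run cutoff, the mean activation of all test compounds plus 3 SD, cut at about 40% in these data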;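 further: peak over basal fluorescence ratio in a 140 s read after ATP addition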
OX1R antag-2: antagonists of human orexin 1 receptor (OX1R) | inhibition, % at 6.6 µM | Orexin/Hypocretin receptor type 1 (Homo sapiens), O43613 | AID 485270, 2010 | 330,000 tested, 1.8% active | OX1R-expressing cells, FRET antagonist read-out; in the data active means inhibition mostly above about 38%, no sharp cut-off; inactive means mostly below about 40%
CHO-K1 Ca antag: nonselective inhibitor or artifact in parental CHO-K1 cells. ATP-induced calcium, Fluo-8 fluorescence. inhibition, % at 3 µM. 360,000 tested, 0.6% active. AID 602250;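 active means inhibition above a per-plate cutoff, the plate's mean sample inhibition plus 3 SD, cut at about 24% in these data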
CHO-K1 Ca ag: counter-screen for M1 agonists: effect in parental CHO-K1 cells | activation, % at 3 µM | 360,000 tested, 0.48% active | AID 602248, 2012 | Fluo-8 calcium fluorescence; scaled to maximal ATP response, vehicle zero; in the data active means activation above about 15%;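 further: untransfected CHO-K1 host cells lacking M1 receptor as counterscreen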
OX1R HTRF confirm: OX1R (HCRTR1) antagonists, confirmation, cell-based, HTRF. shares compounds with OX1R antag-2. OX1R-expressing cells, HTRF antagonist assay. inhibition, % at 6.6 µM. 1,800 tested, 49% active; in the data active means inhibition above about 55%;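 further: CHO cells expressing OX1R stimulated with orexin A at about EC80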
CHO-K1 HTRF cnt: signal inhibition in parental CHO-K1 cells, counter-screen for OX1R antagonist project, cell-based, HTRF. shares compounds with OX1R antag-2. HTRF counterscreen. inhibition, % at 6.6 µM. 1,800 tested, 48% active. AID 493232, 2011; in the data active means inhibition above about 17%
Numbers stand for hits; – = inactive; · = not tested or not shown.

SMILES	OX1R antag-1	CHO parental Ca	M1 PAM parental	OX1R antag-2	CHO-K1 Ca antag	CHO-K1 Ca ag	OX1R HTRF confirm	CHO-K1 HTRF cnt
CCCn1c(N)c(Sc2ccccc2[N+](=O)[O-])c(=O)n(CCC)c1=O	–	–	–	–	–	–	·	·
Cc1cc(F)ccc1S(=O)(=O)N1CCCOC1CNC(=O)C(=O)NCCc1ccccc1 (stereo not drawn)	–	–	–	–	–	–	·	·
Cc1ccc(NC(=O)COC(=O)c2nn(C)c(=O)c3ccccc23)cc1F	–	–	–	–	–	–	·	·
Cc1cccn2c(=O)c3cc(C#N)c(=NC(=O)c4ccccc4)n(Cc4ccco4)c3nc12	–	–	–	88	–	–	–	41
CC1CCN(C(=O)c2ccc3c(c2)C(=O)c2ccccc2-3)CC1	·	·	–	·	–	–	·	·
CN(CC(=O)Nc1ccccc1Br)C(=O)c1ccccc1-c1nc2ccccc2s1	–	–	–	84	–	–	71	–
NC(=O)Cc1nc(-c2ccc([N+](=O)[O-])cc2)cs1	–	–	–	78	–	–	–	33
NC(=O)[C@H]1CC2(CC(c3cccc(NC(=O)[C@H]4CCC(=O)N4)c3)=NO2)CN1C(=O)c1cc([N+](=O)[O-])cc([N+](=O)[O-])c1 (stereo partly drawn)	–	–	–	91.2	–	–	–	57.3
O=C(CCC(=O)NNC(=O)c1ccc([N+](=O)[O-])cc1)NCc1ccccc1	–	–	–	91	–	–	–	39
COc1ccccc1OCCCOc1cccc(/C=C2\SC(=O)NC2=O)c1	–	–	–	78.1	–	–	–	21.6
Cc1ccc2nsnc2c1S(=O)(=O)NCc1cccnc1	–	–	–	–	–	–	·	·
CCN(CC)S(=O)(=O)c1cc(OC)c(Cl)cc1OC	–	–	–	–	–	–	·	·
COc1ccc(CCNc2ccc(N3C(=O)CC(C)C3=O)cc2[N+](=O)[O-])cc1 (stereo not drawn)	–	–	–	–	–	–	·	·
O=C(COC(=O)CN1C(=O)C(=O)c2ccccc21)OCN1C(=O)c2ccccc2C1=O	–	–	–	84	–	–	–	–
c1ccc(-c2nc3nc4ccccc4nc3n2Cc2ccco2)cc1	–	–	–	107.3	–	–	–	18.1
COc1ccc(/C=c2\s/c(=C/C(=O)c3ccc(C)cc3)[nH]c2=O)cc1OC	–	–	–	82	–	–	84	19
CCOC(=O)c1ccc(NS(=O)(=O)c2ccc3c(c2)NC(=O)CCS3)cc1	–	–	–	–	–	–	·	·
O=c1/c(=C/c2ccc([N+](=O)[O-])cc2)sc2n1CCCN=2	–	–	–	169	–	–	61	84
Cc1ccc(NC(=O)Nc2ccc3c(c2)C(=O)OC3)cc1Cl	–	–	–	–	–	–	·	·
COc1ccc(CCNC(=O)c2cc3c(=O)n4ccccc4nc3n(CC3CCCO3)c2=N)cc1OC (stereo not drawn)	–	–	–	82.2	–	–	60.1	77.0
O=C1OCCC1Sc1nc2ccccc2c(=O)n1Cc1ccccc1 (stereo not drawn)	–	–	–	–	–	–	·	·
Cc1cccn2c(=O)c3cc(C(=O)NCCN4CCOCC4)c(=N)n(CCc4ccccc4)c3nc12	–	–	–	109	–	–	57	72
COCC(=O)OCC(=O)Nc1ccc(Cl)cc1[N+](=O)[O-]	–	–	–	98.6	–	–	–	50.1
CN(C1CCCCC1)S(=O)(=O)c1cc2c3c(c1)CCN3C(=O)CC2	–	–	–	94	–	–	–	–
COc1ccc(-c2noc(CCC(=O)NCCc3ccccc3)n2)cc1	–	–	–	–	–	–	·	·
SMILES	OX1R antag-1	CHO parental Ca	M1 PAM parental	OX1R antag-2	CHO-K1 Ca antag	CHO-K1 Ca ag	OX1R HTRF confirm	CHO-K1 HTRF cnt
C[C@@H]1CCCCO[C@@H](CN(C)S(=O)(=O)c2ccc(F)cc2)[C@@H](C)CN([C@H](C)CO)C(=O)c2cc(NC(=O)c3ccccc3)ccc2O1	·	·	–	·	–	–	·	·
COc1ccc(N2CCN(S(=O)(=O)c3cccc4nsnc34)CC2)cc1	–	–	–	–	–	–	·	·
Cc1ccc(S(=O)(=O)N(C)c2ccc(C(=O)NCC(c3cccs3)N3CCOCC3)cc2)cc1 (stereo not drawn)	–	–	–	–	–	–	·	·
Cc1ccc(Oc2c(C(N)=O)cc([N+](=O)[O-])cc2[N+](=O)[O-])cc1	–	–	–	104.6	–	–	79.6	76.5
O=C(Cn1nnc(-c2ccccc2)n1)Nc1cccc(S(=O)(=O)N2CCCC2)c1	–	–	–	–	–	–	·	·
Cc1ccc(S(=O)(=O)Nc2cc3c4c(c2)CCN4C(=O)CC3)cc1	–	–	–	–	–	–	·	·
Cc1cc(C)c(NC(=O)CN(C)C(C)C(=O)N2CCc3ccccc32)c(C)c1 (stereo not drawn)	–	–	–	–	–	–	·	·
Cc1ccc(-c2nc(NC(=O)c3nn(C)cc3[N+](=O)[O-])sc2C)cc1	–	–	–	–	–	–	·	·
CC1Cc2ccccc2N1C(=O)CSc1nnc(N)s1 (stereo not drawn)	–	–	–	–	–	–	·	·
CC(C)(C)c1ccc(-c2nnc(SC3CCOC3=O)n2Cc2ccccc2)cc1 (stereo not drawn)	–	–	–	84	–	–	–	–
O=C(Nc1ccccc1Cl)C1CCCN(S(=O)(=O)c2cccc3cccnc23)C1 (stereo not drawn)	–	–	–	–	–	–	·	·
O=C(NC(Cc1ccccc1)C(=O)O)C1CCN(S(=O)(=O)c2ccccc2C(F)(F)F)CC1 (stereo not drawn)	–	–	–	–	–	–	·	·
CNC(=O)C1CCN(S(=O)(=O)c2c(C)noc2/C=C/c2ccc(C)cc2)CC1	–	–	–	–	–	–	·	·
CCOc1ccc(/C=N/NC(=O)c2nnn(-c3nonc3N)c2-c2ccc(OCC)cc2)cc1	–	–	–	–	–	–	·	·
CN1c2ccccc2C(O)=C(C(=S)Nc2ccc(F)c(Cl)c2)S1(=O)=O	–	–	–	81.8	–	–	–	–
O=C(Nc1c[nH]c(=O)[nH]c1=O)c1ccc2c(c1)C(=O)N(c1cccc([N+](=O)[O-])c1)C2=O	·	·	–	·	–	–	·	·
NS(=O)(=O)c1ccc(Nc2ccc3nonc3c2[N+](=O)[O-])cc1	–	–	–	90	–	–	63	110
CCOc1ccc(C(C(=O)NCC2CCCO2)N(C(=O)c2snc(C(N)=O)c2N)c2cccc(F)c2)cc1 (stereo not drawn)	–	–	–	–	–	–	·	·
Cc1ccc2nc3c(cc(C#N)c(=O)n3-c3nccs3)c(=O)n2c1	–	–	–	169	–	–	90	77
COc1ccc(CCn2c(=N)c(C(=O)N3CCN(C)CC3)cc3c(=O)n4ccccc4nc32)cc1	–	–	–	105.5	–	–	–	51.4
N=c1c(C(=O)NC2CCCC2)cc2c(=O)n3ccccc3nc2n1CCN1CCOCC1	–	–	–	101.6	–	–	–	43.0
N=c1c(C(=O)NCCc2ccccc2)cc2c(=O)n3ccccc3nc2n1CC1CCCO1 (stereo not drawn)	–	–	–	88.4	–	–	82.5	61.6
Oc1ccccc1CNc1cccc2cccnc12	–	–	–	120	–	–	–	–
